Compounds with a hit are over-represented: about 4.6% of the library has one in this group of screens.
PfM18AAP inh – PfM18AAP enzyme inhibition; recombinant PfM18AAP, H-Glu-NHMec fluorogenic cleavage; 290,000 compounds, 1.2% hits; inhibition, % at 7.35 µM;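 active means inhibition above the campaign mean inhibition over all tested compounds plus 3 SD, cut at about 28% in these data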;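 further: 0% = plate median of test compound wells and 100% = 2 mM ZnCl2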
HDAC3 inh – blocks human histone deacetylase 3; AID 2718; 320,000 compounds, 0.15% hits; recombinant HDAC3, fluorogenic peptide/trypsin coupled, fluorescence; inhibition, % at 8.3 µM; O15379; in the data active means inhibition above about 26%, passing the limit was not always enough; inconclusive means no clear call, values can overlap the other calls
FAS-TE inh – blocks the thioesterase domain of human fatty acid synthase | P49327 | recombinant FAS-TE, OMFH fluorogenic substrate, fluorescence endpoint | inhibition, % at 15 µM | 360,000 compounds, 0.67% hits;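 active means compounds whose normalised, plate-corrected inhibition of enzyme fluorescence in the single-dose primary screen is 50% or more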;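 further: 0% = DMSO with enzyme and 100% = substrate without enzyme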
UCH37 inh – human UCH37 deubiquitinating enzyme inhibition; purified proteasome/UCH37, Ub-AMC cleavage fluorescence; inhibition, % (test concentration not listed); 330,000 compounds, 0.33% hits;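 active means mean inhibition over replicate wells above about 20%, limit read from the data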;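 further: 0% = compound-free wells with enzyme and 100% = wells lacking proteasome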
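Signal – fluorescence, ex 355 nm, em 460 nm · System – Proteasome-bound UCH37 · Input – 0.15 nM proteasome as dispensed · Timing – 30 min preincubation with enzyme, 25 min cleavage at room temperature · Read-out basis – percent inhibition of cleavage signal versus uninhibited and no-proteasome wells · Medium – Tris-HCl pH 7.4 with ATP-MgCl2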
Rtt109 HAT inh – C. albicans Rtt109 histone acetyltransferase inhibition | purified Rtt109/Vps75, ThioGlo CoA-SH fluorescence, 4 h | inhibition, % at 34.9 µM | 330,000 compounds, 0.16% hits | AID 540336;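 active means inhibition of at least 50% in every replicate; inconclusive means best replicate reaches 50% inhibition but some replicates fall short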
Target sequence (Q5AAJ8 whole entry, looked up): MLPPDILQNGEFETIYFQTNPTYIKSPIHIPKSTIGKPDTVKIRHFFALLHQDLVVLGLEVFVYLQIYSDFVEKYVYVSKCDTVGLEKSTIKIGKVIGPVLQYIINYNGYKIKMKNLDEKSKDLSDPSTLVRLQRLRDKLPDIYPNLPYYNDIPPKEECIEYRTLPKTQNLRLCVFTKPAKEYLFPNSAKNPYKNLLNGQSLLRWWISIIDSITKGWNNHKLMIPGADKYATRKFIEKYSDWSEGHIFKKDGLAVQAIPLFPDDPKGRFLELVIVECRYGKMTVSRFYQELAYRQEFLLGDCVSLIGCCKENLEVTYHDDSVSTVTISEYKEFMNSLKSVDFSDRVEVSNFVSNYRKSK
ALR H2O2 inh – human ALR oxidase inhibition via reduced H2O2; 290,000 compounds, 3.8% hits; inhibition, % (no concentration beside the values); purified ALR, DTT oxidation, H2O2 HRP-luminol luminescence;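 active means mean replicate inhibition above about 79%, with every replicate also reaching it, limit read from the data; inconclusive means only one of the two criteria met; inactive means mean below limit and not every replicate reaching it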
Target sequence (P55789 whole entry, looked up): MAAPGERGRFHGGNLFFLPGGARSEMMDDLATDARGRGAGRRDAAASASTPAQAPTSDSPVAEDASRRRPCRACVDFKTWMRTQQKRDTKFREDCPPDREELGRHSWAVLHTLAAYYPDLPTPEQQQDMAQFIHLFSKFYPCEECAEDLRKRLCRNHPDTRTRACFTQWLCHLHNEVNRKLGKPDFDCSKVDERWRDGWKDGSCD
FAS-TE inh conf – FAS thioesterase (human) inhibition, confirmation; AID 624325; inhibition, % at 15 µM; recombinant FAS-TE, OMFH fluorogenic substrate, fluorescence; 2,300 compounds, 45% hits; shares compounds with FAS-TE inh;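 active means compounds inhibiting the enzyme by at least 50% at 15 µM in any one of the replicates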;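 further: 0% = enzyme with DMSO only and 100% = wells lacking enzyme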
Active calls of the source: *; u = inconclusive; x = no result shown.

SMILES	PfM18AAP inh	HDAC3 inh	FAS-TE inh	UCH37 inh	Rtt109 HAT inh	ALR H2O2 inh	FAS-TE inh conf
COc1cc(/C=N/NC(=O)c2ccc3ccccc3c2)ccc1Oc1ccc([N+](=O)[O-])cn1	-2	3	52*	x	8	x	12
Cc1nc2ccccn2c1C(=O)NN	-1	0	-11	1	-5	x	x
OCCc1ccc(O)cc1	x	-4	-6	0	-5	22	x
Cc1ccc(C2NC(c3ccc(C)cc3)C([N+](=O)[O-])C(C)(C)C2[N+](=O)[O-])cc1 (stereo unspecified)	-1	-3	60*	-1	0	-8	38
CC(C)c1ccc2[nH]c(O)c(N=NC(=O)c3cccc(S(=O)(=O)N4CCCCC4)c3)c2c1	3	11	58*	5	9	-1	32
O=C1c2ccccc2C(=O)N1CCCCN(C(=O)c1cc([N+](=O)[O-])cc([N+](=O)[O-])c1)c1ccc(Cl)cc1	-10	-3	54*	4	2	-3	26
Cc1cc(C)cc(NC(=O)C2C3C=CC(O3)C2C(=O)O)c1 (stereo unspecified)	3	-2	-2	x	-7	7	x
O=C(CNc1ccc(F)cc1)NN=C1CCc2ccccc21	x	x	x	4	x	x	x
O=C(NNS(=O)(=O)c1ccc(F)cc1)c1ccc([N+](=O)[O-])cc1	15	-5	5	1	-8	22	x
O=C(Cn1cc(C(=O)C2CC2)c2ccccc21)NCc1ccc2c(c1)OCO2	0	-3	59*	4	-5	-7	55*
CCN1C(=O)[C@H]2[C@@H](c3ccc(C)cc3)N3C(=O)N(c4ccc(C)cc4)C(=O)[C@@]3(Cc3ccccc3)[C@H]2C1=O	-2	-4	13	2	4	-16	x
O=C(Nc1cccc(C(F)(F)F)c1)c1cccnc1NCCO	-5	12	-1	-20	2	-7	x
Cc1cccc([C@@H]2[C@@H]3C(=O)N(Cc4ccccc4)C(=O)[C@@H]3[C@]3(Cc4ccccc4)C(=O)N(c4cccc(F)c4)C(=O)N23)c1	x	4	92*	4	0	-7	17
CC(=O)N1N=C(c2cccc([N+](=O)[O-])c2)OC1c1ccc(Br)cc1 (stereo unspecified)	-3	-1	51*	10	11	15	20
O=C(O)/C(=C/c1ccc(Cl)c([N+](=O)[O-])c1)c1ccc(S(=O)(=O)N2CCCCC2)s1	x	x	56*	4	-3	x	53*
Cc1c(C(=O)Nc2cccc(Cl)c2)oc2ccc(S(=O)(=O)N3CCC4(CC3)OCCO4)cc12	-2	9	66*	0	-4	-5	1
CC(=NOCC(=O)Nc1ccc(C)cc1C)c1cccs1	x	x	x	5	x	x	x
O=C(CN1CCN(S(=O)(=O)c2ccc(Cl)c(C(F)(F)F)c2)CC1)NC(=O)NC1CCCCC1	x	x	77*	4	6	x	20*
CNS(=O)(=O)c1ccc2c(c1)C(=O)c1cc(S(=O)(=O)NC)ccc1CC2	x	0	82*	4	3	-13	91*
CC[C@@]12C(=O)N(c3ccccc3)C(=O)N1[C@H](c1cccc(C)c1)[C@@H]1C(=O)N(Cc3ccccc3)C(=O)[C@@H]12	-2	4	3	0	1	3	x
O=C1[C@H]2[C@@H](c3ccc(F)cc3)N3C(=O)N(c4cccc(F)c4)C(=O)[C@@]3(Cc3ccccc3)[C@H]2C(=O)N1C1CCCCC1	x	-1	46	1	0	-2	x
O=C(NN=Cc1cccc([N+](=O)[O-])c1)c1nc2ccccc2c(=O)[nH]1	x	x	x	7	x	x	x
CC#CCN1c2ccccc2[C@]23C[C@@H](C(=O)OC)N(C(=O)c4cc(C)oc4C)C2=NC(C(=O)OC)=C(C(=O)OC)[C@H]13	x	8	59*	-2	2	5	19
O=C(CON=Cc1ccc(OC(F)F)cc1)NCc1ccco1	x	x	x	1	x	x	x
Brc1ccc(-c2csc(NN=Cc3ccco3)n2)cc1	x	x	x	1	x	x	x
SMILES	PfM18AAP inh	HDAC3 inh	FAS-TE inh	UCH37 inh	Rtt109 HAT inh	ALR H2O2 inh	FAS-TE inh conf
CCOC(=O)c1[nH]c2ccccc2c1NC(=O)CC	-12	-2	-14	1	-6	x	x
O=C(Nc1c(C(=O)N2CCOCC2)cnn1-c1ccccc1)c1ccc([N+](=O)[O-])cc1	-6	-4	52*	4	-6	-74	56*
O=C(CSc1nc2ccccc2c(=O)n1-c1ccc(F)c(Cl)c1)Nc1ccc2c(c1)CCC2	x	x	61*	x	x	x	15
CC(=O)Nc1ccc(NC(=O)CC(C)=NNC(=O)C(=O)N2CCCC2)cc1	x	x	x	2	x	x	x
COc1ccc(C(=O)OCC(=O)NCCCc2ccccc2)cc1[N+](=O)[O-]	-2	6	79*	3	-4	-5	79*
O=C1CN(C(=O)CSc2nc3cc(Cl)ccc3c(=O)n2Cc2ccccc2)c2ccccc2N1	-2	3	76*	0	x	-1	20
C[C@@H]1CN([C@H](C)CO)C(=O)c2cc(NC(=O)Nc3ccc(C(F)(F)F)cc3)ccc2O[C@H]1CN(C)C(=O)Nc1ccc(F)cc1	x	x	18	2	-5	x	x
CC(C)(C)OC(=O)CNC(=O)c1[nH]cnc1C(=O)N[C@@H](CCCCNC(=O)OC(C)(C)C)C(=O)OC(C)(C)C	x	14	87*	0	13	-21	92*
COc1ccc(NC(=O)Nc2ccc3c(c2)C(=O)N([C@H](C)CO)C[C@H](C)[C@@H](CN(C)Cc2ccc(Cl)c(Cl)c2)OCCCC[C@@H](C)O3)cc1	x	x	62*	x	x	x	8
Cc1nc2ccc([N+](=O)[O-])cc2c(=O)n1Cc1ccc(F)cc1	3	u	71*	3	-6	-13	75*
COc1cc(NC(=O)c2cc3nc(-c4ccccc4)cc(-c4ccccc4)n3n2)cc(OC)c1OC	-9	-1	52*	-5	x	-12	6
C=CCn1c(=N)c(S(=O)(=O)c2ccc(C)c(C)c2)cc2c(=O)n3ccccc3nc21	-1	-1	54*	-159	-30	-1	-14
O=C(NN=Cc1cc(Br)ccc1O)c1ccc(S(=O)(=O)N2CCCCC2)cc1	x	x	x	1	x	x	x
CC(=O)Nc1ccc2c(c1)ncn2-c1ccccc1	-3	10	-6	1	30	-33	x
CC(C)(C)c1ccc(/C=N/NC(=S)NC2CCCCC2)cc1	3	x	53*	x	10	x	45*
COc1ccc(-c2c3c(=O)n(C)c(=O)n(C)c3cn2-c2ccccc2)cc1	-1	1	3	-49	2	1	x
